# High-throughput results as filed in PubChem.
# EP2 antag: inhibitors of human EP2 prostaglandin E2 receptor; inhibition, % at 25 µM; hit rate 0.52% among 260,000; P43116; C6 glioma cells expressing human EP2, cAMP TR-FRET; cells stimulated with saturating PGE2; AID 1422;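 active = percent inhibition above 40 after rounding to a whole number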;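 note: rat C6 glioma host cells with rolipram phosphodiesterase inhibitor present; the protocol text gives 20 µM as final concentration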
# NPY Y1 blocker: blocks the human neuropeptide Y Y1 receptor; P25929; HEK293-CNG Y1 cells, membrane potential fluorescence; NPY at EC95, then isoproterenol; inhibition, % at 3.6 µM; hit rate 1% among 200,000; AID 1040;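 active = inhibition above the campaign mean inhibition of all tested compounds plus 3 SD, cut at about 20% in these data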
# Target sequence (P25929 whole entry, looked up): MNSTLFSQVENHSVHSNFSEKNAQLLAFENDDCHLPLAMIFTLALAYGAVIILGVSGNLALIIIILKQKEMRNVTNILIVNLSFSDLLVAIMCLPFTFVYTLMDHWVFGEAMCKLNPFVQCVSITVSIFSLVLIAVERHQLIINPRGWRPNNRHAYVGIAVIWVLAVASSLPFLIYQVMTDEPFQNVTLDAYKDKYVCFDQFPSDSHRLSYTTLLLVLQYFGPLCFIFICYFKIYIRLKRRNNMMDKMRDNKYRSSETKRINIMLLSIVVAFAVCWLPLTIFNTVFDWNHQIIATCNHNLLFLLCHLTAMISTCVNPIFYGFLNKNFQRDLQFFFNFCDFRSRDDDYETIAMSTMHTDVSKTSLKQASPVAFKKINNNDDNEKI
#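 Assay system: HEK293 cells with Y1 receptor plus CNG channel | Probe or stimulus: NPY (25 nM), isoproterenol (1 µM), Ro 20-1724 (25 µM) | Timing: Compound incubation 1 h at room temperature, readout 45 min post-stimulation | Measured by: Membrane-potential fluorescent dye readout | Benchmarks: High control isoproterenol alone, low control NPY with isoproterenol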
# EP2 mod: modulates human prostaglandin E2 receptor EP2 signaling; induction, % at 25 µM; EP2-expressing cells, cAMP HTRF FRET, PGE2 co-stimulation; P43116; hit rate 0.83% among 260,000;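 active = compounds whose cAMP rise, as percent of the full-agonist control response, exceeds 60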;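 note: rat C6 glioma line stably carrying human EP2 under a CMV promoter; the protocol text gives 20 µM as final concentration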
# NPY-Y2 antag: antagonists of human neuropeptide Y receptor Y2 | hit rate 0.99% among 140,000 | inhibition, % at 2.7 µM | NPY-Y2 expressing cells, antagonist mode | P49146; in the data active = inhibition above about 17%
# Target sequence (P49146 whole entry, looked up): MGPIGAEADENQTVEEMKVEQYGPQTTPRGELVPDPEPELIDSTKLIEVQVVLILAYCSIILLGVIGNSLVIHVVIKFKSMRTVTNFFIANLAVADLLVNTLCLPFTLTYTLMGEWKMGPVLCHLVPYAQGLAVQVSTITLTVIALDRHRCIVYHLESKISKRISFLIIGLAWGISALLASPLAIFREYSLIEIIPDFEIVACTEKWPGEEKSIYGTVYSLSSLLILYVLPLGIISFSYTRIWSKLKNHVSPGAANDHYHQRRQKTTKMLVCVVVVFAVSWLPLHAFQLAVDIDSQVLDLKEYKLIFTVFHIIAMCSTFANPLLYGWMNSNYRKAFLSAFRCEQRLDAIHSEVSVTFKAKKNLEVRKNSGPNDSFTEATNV
# NPY-Y2 PAM-ag: human NPY-Y2 potentiation or agonism, primary screen; P49146; cells expressing NPY-Y2, potentiator/agonist read-out; activation, % at 3.6 µM; hit rate 0.45% among 220,000; in the data active = activation above about 27%;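 note: cells stimulated with NPY near EC25 plus isoproterenol at EC100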
# NPY-Y1 PAM-ag: potentiators or agonists of human neuropeptide Y receptor Y1; NPY-Y1 expressing cells, potentiator/agonist activation; P25929; activation, % at 3.6 µM; hit rate 0.37% among 220,000; in the data active = activation above about 33%, passing the limit was not always enough;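 note: cells stimulated with NPY at EC10 then isoproterenol at EC100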
# NPY-Y1 confirm: human NPY-Y1 potentiation or agonism, confirmation; activation, % at 3.6 µM; hit rate 20% among 280; cell-based NPY-Y1 potentiator/agonist assay; shares compounds with NPY-Y1 PAM-ag; AID 1546; in the data active = activation above about 45%;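 note: cells challenged with NPY at its EC10 plus isoproterenol stimulus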
# NPY-Y2 counter: potentiates or activates NPY-Y2, counter-screen for NPY-Y1 hits; shares compounds with NPY-Y1 PAM-ag; HEK293-CNG cells, membrane-potential fluorescence (FLIPR), 1536-well; activation, % at 3.6 µM; hit rate 20% among 280; AID 1649; in the data active = activation above about 33%
# NPY-Y1 ag: activates human NPY-Y1, counter-screen for NPY-Y1 potentiators; HEK293 Y1-CNGC, membrane potential fluorescence, agonist mode; activation, % at 3.6 µM; shares compounds with NPY-Y1 PAM-ag; hit rate 50% among 280;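 active = percent activation above the mean of DMSO-only control wells plus 3 SD of those wells, cut at about 18% in these data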;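 note: cells challenged with isoproterenol plus Ro 20-1724 with no NPY in test wells; Y1 agonism lowers isoproterenol-driven cAMP and reduces probe fluorescence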
# NPY-Y2 ag: counter-screen for NPY-Y1 potentiators or agonists: agonists of NPY-Y2 | shares compounds with NPY-Y1 PAM-ag | HEK293 Y2-CNGC, membrane potential fluorescence, agonist mode | activation, % at 3.6 µM | hit rate 67% among 280 | AID 1698;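 active = activation above the solvent-only control wells' mean plus 3 SD, cut at about 11% in these data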;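 note: agonism lowers cAMP so well fluorescence drops in active wells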
# CNGC counter: CNG channel inhibition, counter-screen for NPY-Y1 potentiators. shares compounds with NPY-Y1 PAM-ag. HEK293-CNG parental, isoproterenol cAMP, membrane potential fluorescence. inhibition, % at 3.6 µM. hit rate 42% among 280;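 active = inhibition above the mean of stimulated solvent-only control wells plus 3 SD, cut at about 22% in these data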
# A number is an active result; n = inactive; x = no result given. A selection: hits, their analogues and other compounds. The true share with any hit is near 2.8%.
SMILES,EP2 antag,NPY Y1 blocker,EP2 mod,NPY-Y2 antag,NPY-Y2 PAM-ag,NPY-Y1 PAM-ag,NPY-Y1 confirm,NPY-Y2 counter,NPY-Y1 ag,NPY-Y2 ag,CNGC counter
Cn1cc([N+](=O)[O-])c(C(=O)Nc2ccc(C3CCCCC3)cc2)n1,n,n,n,x,n,37,n,n,19,17,n
COc1ccc(C(=O)Nc2nnc(COc3ccccc3F)s2)cc1OC,n,x,n,x,x,x,x,x,x,x,x
COc1ccc(NC(=O)C2CCN(c3ncccn3)CC2)cc1,n,x,n,x,x,x,x,x,x,x,x
COc1ccc(CCNC(=O)c2ccc(CN3CCC(Cc4ccccc4)CC3)cc2)cc1,n,n,n,n,n,n,x,x,x,x,x
CCn1c(SCC(=O)Nc2ccc3c(c2)oc2ccccc23)nnc1-c1ccc(N)cc1,n,n,n,n,n,46.3,n,37.2,38.3,42.8,n
O=C(CN1c2ccccc2Sc2ccccc21)NNC(=S)Nc1ccc(Cl)cc1Cl,x,n,n,n,n,68.3,n,37.3,n,46.3,26.8
COC(=O)CNC(=O)CN1C(=O)N(c2cccc(Cl)c2)C(N(O)C(=O)Nc2cccc(Cl)c2)C1(C)C (stereo not drawn),n,n,n,n,n,48.9,46.0,n,31.6,30.7,31.8
CCNC(=O)c1cc(Br)ccc1Cl,n,n,n,n,n,50.5,n,n,n,n,n
O=C(Cn1c(=O)n(Cc2ccco2)c2ncccc21)Nc1ccccn1,x,x,n,x,x,x,x,x,x,x,x
COc1ccc(N=C2O/C(=C/c3sc(=S)n(CC4CCCO4)c3O)N=C2C#N)cc1 (stereo not drawn),n,x,n,x,n,52.8,n,44.8,21.8,48.1,n
CCCn1c(SCC(=O)Nc2ccc(C)c(C)c2)nnc1-c1ccccn1,n,x,n,x,x,x,x,x,x,x,x
O=C(Nc1ccc(S(=O)(=O)Nc2cccc(C(F)(F)F)c2)cc1)c1ccco1,n,x,n,x,x,x,x,x,x,x,x
COc1ccc(CCNC(=O)c2cc(-c3ccccc3OC)on2)cc1OC,n,n,n,n,n,n,x,x,x,x,x
O=C1/C(=C/c2ccccn2)SC(=S)N1c1cccc(O)c1,n,x,n,x,n,54.0,57.1,37.8,41.2,36.8,32.3
c1ccc(Sc2ncnc3ccccc23)cc1,n,x,n,x,n,n,x,x,x,x,x
COc1ccnc(Cn2nc3c(C)cc4cc(C)ccc4n3c2=O)c1OC,x,x,n,x,x,x,x,x,x,x,x
[O-]/C(=C(\C(=S)Nc1ccc(SC(F)F)cc1)[n+]1ccccc1)c1ccc(Cl)cc1Cl,n,n,n,x,n,36.7,48.1,n,35.8,31.1,46.7
Nc1ccccc1Nc1ccccc1,n,n,n,n,n,38,n,n,n,n,24
Clc1ccc(-[n+]2c(-c3cccc(Br)c3)[nH]c3nc4ccccc4nc32)cc1,n,x,n,x,n,51,50,47,n,36,n
CC(C)c1nc(SCC(=O)Nc2nc(C(C)(C)C)cs2)c2ccccc2n1,n,x,n,x,x,x,x,x,x,x,x
Cc1ccc(Cn2nnc3c(=O)n(CC(=O)OCc4ccccc4)cnc32)cc1,n,n,n,n,n,49,n,n,18,11,30
OC(COc1cccc2ccccc12)CN1CCN(c2ccccc2)CC1 (stereo not drawn),n,x,n,x,n,54,n,n,29,17,n
CCOc1ccc(NC(=O)CSc2nc3ccccc3c(=O)n2-c2cccc(C)c2)cc1,n,x,n,x,x,x,x,x,x,x,x
CC(C)[C@@H](Cn1nnc2ccccc21)NC(=O)c1ccc(Cn2cccn2)o1,x,x,n,x,x,x,x,x,x,x,x
Cc1onc(-c2c(Cl)cccc2Cl)c1C(=O)n1nnc2ccccc21,n,n,n,n,n,45,n,n,n,n,n
SMILES,EP2 antag,NPY Y1 blocker,EP2 mod,NPY-Y2 antag,NPY-Y2 PAM-ag,NPY-Y1 PAM-ag,NPY-Y1 confirm,NPY-Y2 counter,NPY-Y1 ag,NPY-Y2 ag,CNGC counter
Cc1cccc2cc(C#N)c(N3CCN(C)CC3)nc12,n,n,n,n,n,n,x,x,x,x,x
COc1cc(=O)n(C)c2ccccc12,n,n,n,n,n,49.9,n,n,n,n,n
Brc1ccc(Nc2nc(-c3cccnc3)cs2)cc1,n,n,n,x,n,37.4,n,n,43.2,38.1,34.1
CCOc1ccc(NC(=S)NNC(=S)Nc2cccc(C(F)(F)F)c2)cc1,n,x,n,x,n,53.6,n,n,23.7,31.7,n
O=C(Cc1ccccc1)Nc1ccccc1Sc1ccccc1,n,n,n,n,n,n,x,x,x,x,x
CCOC(=O)Cc1csc(NC(=O)/C=C/c2cc(OC)ccc2OC)n1,n,x,n,x,x,x,x,x,x,x,x
C=CCNC(=O)c1cc2c(=O)n3cc(C)ccc3nc2n(CCCOC)c1=N,n,x,n,x,x,x,x,x,x,x,x
Cc1ccc(NN2C(=O)C=CC2=O)cc1,n,n,n,n,n,n,x,x,x,x,x
CN(C)Cc1c(O)ccc2oc(Cc3ccccc3)cc12,n,n,n,n,n,53.3,n,n,20.6,26.5,n
COC(=O)COc1ccc(/C=C2/NC(=O)N(CC(=O)OC)C2=O)cc1,n,n,n,x,n,49,118,90,103,89,96
COc1cccc(CN[C@@H]2CCC(=O)N[C@H]2c2cc(F)cc(F)c2)c1O,n,x,n,x,x,x,x,x,x,x,x
COc1ccccc1NS(=O)(=O)c1cc(N/C(=N\S(=O)(=O)c2ccccc2)c2ccc(F)cc2)ccc1Cl,n,n,n,n,n,43.1,n,n,24.7,23.8,43.1
O=C(COc1ccc(Cl)cc1Cl)NCCSc1ccc(Cl)cc1,n,n,n,n,n,91.1,n,n,n,n,n
COc1ccc(CCn2c(C)cc(C(=O)CSc3nnnn3-c3ccccc3)c2C)cc1,n,n,n,n,n,65.4,n,n,n,n,n
